Converted amounts (≈) assume the structure as drawn. “And” between values parts separate entries of the source, which are not always exact repeats. Equal entries are not always repeated. Where two headings read alike, the source gives them in different places. Where a SMILES comes first, the peptide text is derived from it. [ ]: non-standard residue; d: D form. dPhe(4-Cl) = N[C@H](Cc1ccc(Cl)cc1)C(=O)O; aIle = CC[C@@H](C)[C@H](N)C(=O)O; dPhLac = O=C(O)[C@H](O)Cc1ccccc1; Sar = CNCC(=O)O

Data set [1] concerns P. falciparum strain 3D7. In words: microbe, parasite or virus in culture. The conditions noted are these: Plasmodium falciparum, 3D7, read-out: IC50 (P. falciparum 3D7).
The test system of another data set is Mycobacterium vaccae. Kind of data set: MIC against Mycobacterium vaccae, microplate alamar blue broth dilution assay. The format is cell-based. Background: The colour change of resazurin is a common sign of viable cells or microbes.
The target in another data set is human serum albumin (Homo sapiens, UniProt P02768). Kind of data set: Human serum albumin binding. The format is in vitro ADME.
Sequence of human serum albumin (P02768 25-609): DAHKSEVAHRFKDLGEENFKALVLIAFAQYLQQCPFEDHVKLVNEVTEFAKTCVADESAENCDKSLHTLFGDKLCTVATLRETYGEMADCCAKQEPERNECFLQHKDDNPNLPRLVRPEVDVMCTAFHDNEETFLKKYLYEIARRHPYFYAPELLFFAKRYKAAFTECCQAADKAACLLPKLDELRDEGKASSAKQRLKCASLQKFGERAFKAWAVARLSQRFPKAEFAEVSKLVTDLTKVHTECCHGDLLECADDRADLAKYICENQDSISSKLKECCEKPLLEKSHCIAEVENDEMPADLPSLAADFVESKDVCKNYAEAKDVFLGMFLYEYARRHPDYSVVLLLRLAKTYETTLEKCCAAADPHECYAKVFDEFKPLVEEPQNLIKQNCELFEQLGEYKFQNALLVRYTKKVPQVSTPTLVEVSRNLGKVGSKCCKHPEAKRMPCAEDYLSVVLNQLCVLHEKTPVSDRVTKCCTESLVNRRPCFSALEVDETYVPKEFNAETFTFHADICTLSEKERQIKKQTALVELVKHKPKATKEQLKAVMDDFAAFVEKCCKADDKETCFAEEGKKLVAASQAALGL
Data set [2] is described as follows: Intrinsic microsomal clearance, human liver microsomes. In kind it is in vitro ADME. The note with it: for intrinsic microsomal clearance (Clint), human: human liver microsomes.
Data set [3] can be described thus: Intrinsic microsomal clearance, mouse liver microsomes. In kind it is in vitro ADME. The note with it: for intrinsic microsomal clearance (Clint), mouse: mouse liver microsomes. (Microsomes from liver hold many membrane-bound enzymes, among them those of drug oxidation.)
Data set [4] can be described thus: Plasma stability, human plasma. In kind it is in vitro ADME. The conditions noted are these: 2 h incubation at 37 °C. In short, it runs like this:
(§1)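 Test compound incubated in human or mouse plasma for 2 h at 37 °C. The amount of compound remaining afterward was quantified and reported as percent remaining.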

The nature of data set [5]: Plasma stability, mouse plasma. The format is in vitro ADME. The essentials: as §1
Data set [6] is described as follows: Kinetic aqueous solubility. The format is physicochemical.
Another data set deals with M. tuberculosis H37Rv. The conditions noted are these: drug-susceptible Mtb H37Rv; 6 days + 48 h resazurin.
Data set [7] relates to P. falciparum strain 3D7. The conditions noted are these: strain 3D7, 3 h.
A further data set deals with M. tuberculosis H37Ra. The note with it: natural product; cited from earlier work.
The test system of the next data set is Plasmodium falciparum. The conditions noted are these: natural product; cited from earlier work.

With `CCN(CC)CCCC(C)Nc1ccnc2cc(Cl)ccc12` (centres unmarked) [CQ, chloroquine], in the data set with P. falciparum strain 3D7 [1], the half-inhibitory concentration (IC50) was found to be 0.005 µM.

For `CC[C@@H](C)[C@@H]1NC(=O)[C@@H](Cc2ccccc2)OC(=O)CN(C)C(=O)[C@H]([C@H](C)CC)NC(=O)[C@@H](Cc2ccccc2)OC(=O)CN(C)C1=O` [Compound 9] (cyclo([Sar][dPhLac][aIle][Sar][dPhLac][aIle])), the IC50 is > 100 µM. For the same compound, in the data set with Mycobacterium vaccae, the “MIC (M. vaccae)” value stood at 18.8 µM (≈ 12.5 µg/mL). Besides, the “% human serum albumin binding (%HSA)” value at human serum albumin turned out to be 88%. In [2], the “stability in human microsomes (in words)” value is on record as “moderate stability” and the “intrinsic microsomal clearance (Clint), human” value was 46.53 mL/(min g) tissue. Also, in data set [3], the “stability in mouse microsomes (in words)” value is “low stability” and the “intrinsic microsomal clearance (Clint), mouse” value is given as 38.3 mL/(min g) tissue. Moreover, the “plasma stability (% remaining), human plasma” value in [4] amounted to 103%. Further, the amount remaining at 2 h in data set [5] turned out to be 18%. Also, in data set [6], the kinetic solubility is > 180 µg/mL. In addition, in the data set on M. tuberculosis H37Rv, the “MIC (Mtb H37Rv)” value was > 80 µM. Further, it took 2.3 µM to reach half-maximal inhibition with P. falciparum strain 3D7 [7] (IC50).

Turning to `CC(C)C[C@@H]1NC(=O)[C@@H](Cc2ccccc2)OC(=O)CN(C)C(=O)[C@H](CC(C)C)NC(=O)[C@@H](Cc2ccccc2)OC(=O)CN(C)C1=O` [Compound 10] (cyclo(L[Sar][dPhLac]L[Sar][dPhLac])), in data set [6], the kinetic solubility is > 180 µg/mL.

On to `CC(C)[C@@H]1NC(=O)[C@@H](Cc2ccccc2)OC(=O)CN(C)C(=O)[C@H](C(C)C)NC(=O)[C@@H](Cc2ccccc2)OC(=O)CN(C)C1=O` [Compound 11] (cyclo([Sar][dPhLac]V[Sar][dPhLac]V)), for which the IC50 is > 100 µM. For the same compound, the kinetic solubility in [6] amounted to 80 µg/mL (≈ 126 µM). Moreover, the IC50 with P. falciparum strain 3D7 [7] came to 7.5 µM.

Turning to `CN1CC(=O)O[C@H](Cc2ccccc2)C(=O)NCC(=O)N(C)CC(=O)O[C@H](Cc2ccccc2)C(=O)NCC1=O` [Compound 12] (cyclo(G[Sar][dPhLac]G[Sar][dPhLac])), the IC50 was > 100 µM. Besides, the “% human serum albumin binding (%HSA)” value on human serum albumin was found to be 54.7%. The “intrinsic microsomal clearance (Clint), human” value in data set [2] is 34.00 mL/(min g) tissue. Further, the “intrinsic microsomal clearance (Clint), mouse” value in data set [3] is on record as 52.00 mL/(min g) tissue. For the same compound, in data set [5], the share remaining at 2 h was determined as 0%. In data set [6], the solubility (kinetic) was found to be 81 µg/mL (≈ 147 µM). The compound also came in with an IC50 in the data set on P. falciparum strain 3D7 [7] of 20.1 µM.

As to `CC[C@H](C)[C@@H]1NC(=O)[C@@H](Cc2ccccc2)OC(=O)CNC(=O)[C@H]([C@@H](C)CC)NC(=O)[C@@H](Cc2ccccc2)OC(=O)CNC1=O` [Compound 13] (cyclo(G[dPhLac]IG[dPhLac]I)), the IC50 was > 100 µM. Moreover, the “% human serum albumin binding (%HSA)” value on human serum albumin amounted to 91.02%. The “intrinsic microsomal clearance (Clint), human” value in data set [2] is listed as 32.80 mL/(min g) tissue. For the same compound, in data set [3], the “intrinsic microsomal clearance (Clint), mouse” value was 65.90 mL/(min g) tissue. The same compound returned a fraction remaining at 2 h in [5] of 0%. For the same compound, the solubility (kinetic) in [6] was found to be 6 µg/mL (≈ 9.42 µM). Besides, 13.8 µM corresponded to half-maximal inhibition with P. falciparum strain 3D7 [7] (IC50).

For `CC(C)[C@@H]1NC(=O)[C@@H](Cc2ccccc2)NC(=O)CN(C)C(=O)[C@H](C(C)C)NC(=O)[C@@H](Cc2ccccc2)NC(=O)CN(C)C1=O` [Compound 15] (cyclo([Sar][dF]V[Sar][dF]V)), the IC50 is > 100 µM. For the same compound, the “intrinsic microsomal clearance (Clint), human” value in data set [2] is reported as 3.60 mL/(min g) tissue. In addition, the “intrinsic microsomal clearance (Clint), mouse” value in [3] is reported as 7.52 mL/(min g) tissue. In the data set with P. falciparum strain 3D7 [7], the IC50 is 7.7 µM.

`CC[C@@H](C)[C@@H]1NC(=O)[C@@H](Cc2ccccc2)NC(=O)CN(C)C(=O)[C@H]([C@H](C)CC)NC(=O)[C@@H](Cc2ccccc2)NC(=O)CN(C)C1=O` [Compound 16] (cyclo([Sar][dF][aIle][Sar][dF][aIle])): the 50% inhibitory concentration (IC50) was > 100 µM. Moreover, the “intrinsic microsomal clearance (Clint), human” value in [2] was 18.90 mL/(min g) tissue. Also, the “intrinsic microsomal clearance (Clint), mouse” value in data set [3] is on record as 47.71 mL/(min g) tissue. The compound further gave a half-maximal inhibitory concentration (IC50) in the data set with P. falciparum strain 3D7 [7] of 2.2 µM.

Consider `CC[C@@H](C)[C@@H]1NC(=O)[C@@H](Cc2ccc(Cl)cc2)NC(=O)CN(C)C(=O)[C@H]([C@H](C)CC)NC(=O)[C@@H](Cc2ccc(Cl)cc2)NC(=O)CN(C)C1=O` [Compound 17] (cyclo([Sar][dPhe(4-Cl)][aIle][Sar][dPhe(4-Cl)][aIle])), for which inhibition was half-maximal at 26 µM (IC50). Also, the “% human serum albumin binding (%HSA)” value at human serum albumin was 95% and 95.24%. In data set [6], this compound had a solubility (kinetic) of 34 µg/mL (≈ 46.5 µM). This compound yielded an IC50 in the data set with P. falciparum strain 3D7 [7] of 1.8 µM.

For `CC[C@@H](C)[C@@H]1NC(=O)[C@@H](Cc2ccc(OC)cc2)NC(=O)CN(C)C(=O)[C@H]([C@H](C)CC)NC(=O)[C@@H](Cc2ccc(OC)cc2)NC(=O)CN(C)C1=O` [Compound 18] (cyclo([Sar][dY](Me)[aIle][Sar][dY](Me)[aIle])), the IC50 was > 100 µM. Also, the “% human serum albumin binding (%HSA)” value on human serum albumin was determined as 77.2%. Besides, in [2], the “intrinsic microsomal clearance (Clint), human” value is 8.18 mL/(min g) tissue. Besides, the “intrinsic microsomal clearance (Clint), mouse” value in data set [3] is 13.25 mL/(min g) tissue. In data set [6], this compound came in with a kinetic solubility of 124 µg/mL (≈ 172 µM). Moreover, half-maximal inhibition with P. falciparum strain 3D7 [7] (IC50) required 4.1 µM.

Consider `CC[C@@H](C)[C@@H]1NC(=O)[C@@H](CC(C)C)NC(=O)CN(C)C(=O)[C@H]([C@H](C)CC)NC(=O)[C@@H](CC(C)C)NC(=O)CN(C)C1=O` [Compound 19] (cyclo([dL][aIle][Sar][dL][aIle][Sar])), for which the “% human serum albumin binding (%HSA)” value at human serum albumin was 37% and 37.15%. Moreover, the “intrinsic microsomal clearance (Clint), human” value in data set [2] is on record as 6.07 mL/(min g) tissue. Moreover, in data set [3], the “intrinsic microsomal clearance (Clint), mouse” value is given as 5.79 mL/(min g) tissue. Moreover, the amount remaining at 2 h in data set [5] was 88%. The kinetic solubility in [6] was ≥ 184 µg/mL.

For hirsutellide A, the “MIC (M. tuberculosis H37Ra)” value with M. tuberculosis H37Ra was 6 to 12 µg/mL. For the same compound, the “IC50 (Plasmodium falciparum)” value with Plasmodium falciparum was 2.8 µg/mL.

A word on the IC50: it is the point on the concentration scale where inhibition reaches its midpoint. By amount remaining is commonly meant what is left of the initial amount, in per cent. A low value points to more turnover. What is called solubility (kinetic) is the concentration staying in solution when a stock, usually in DMSO, is diluted into the medium.

These data come from paper PMC7315603 (ACS Omega, 2020).
